This note sets out measurements from ChEMBL document CHEMBL1147049, “Inhibition of MRP1/ABCC1, MRP2/ABCC2, and MRP3/ABCC3 by nucleoside, nucleotide, and non-nucleoside reverse transcriptase inhibitors” (Drug Metab Dispos, 2007).

Holding throughout (format): cell-based
Holding throughout (settings): mdck-ii

In data set [1] the target is T1, Multidrug resistance-associated protein 1 (Homo sapiens, UniProt P33527). As to the kind of experiment: Inhibition of human MRP1 expressed in MDCK2 cells assessed as increase in intracellular CMF fluorescence by CMFDA assay. In short, it runs like this:
(§1)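 MDCKII cells stably transfected with human MRP1, MRP2 or MRP3 cDNA, parental MDCKII as control, grown in DMEM with 10% FCS. Cells preincubated 30 min at 37 °C in darkness ± inhibitor in HBSS with 1 mM pyruvate, then 50 nM CMFDA (final) added for 10 min. Intracellular CMF fluorescence read by confocal laser-scanning microscopy. 20 µM MK571 positive control. At least triplicate, different days.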

Data set [2] concerns the target T2, ATP-binding cassette sub-family C member 3 (Homo sapiens, UniProt O15438). As to the kind of experiment: Inhibition of human MRP3 expressed in MDCK2 cells assessed as increase in intracellular CMF fluorescence by CMFDA assay. In short, it runs like this:
as §1

Data set [3] deals with T3, ATP-binding cassette sub-family C member 2 (Homo sapiens, UniProt Q92887). As to the kind of experiment: Inhibition of human MRP2 expressed in MDCK2 cells assessed as increase in intracellular CMF fluorescence at 16.7 uM by CMFDA assay. Put shortly:
as §1

The target of data set [4] is T3, ATP-binding cassette sub-family C member 2. As to the kind of experiment: Inhibition of human MRP2 expressed in MDCK2 cells assessed as increase in intracellular CMF fluorescence by CMFDA assay. In short, it runs like this:
as §1

Data set [5] deals with T1, Multidrug resistance-associated protein 1. As to the kind of experiment: Inhibition of human MRP1 expressed in MDCK2 cells assessed as increase in intracellular CMF fluorescence at 16.7 uM by CMFDA assay. Put shortly:
as §1

Data set [6] has as its target T2, ATP-binding cassette sub-family C member 3. As to the kind of experiment: Inhibition of human MRP3 expressed in MDCK2 cells assessed as increase in intracellular CMF fluorescence at 16.7 uM by CMFDA assay. Put shortly: as §1
Data set [7] concerns the target T3, ATP-binding cassette sub-family C member 2. As to the kind of experiment: Inhibition of human MRP2 expressed in MDCK2 cells assessed as increase in intracellular CMF fluorescence at 10 uM by CMFDA assay. In short, it runs like this: as §1
Data set [8] concerns the target T2, ATP-binding cassette sub-family C member 3. As to the kind of experiment: Inhibition of human MRP3 expressed in MDCK2 cells assessed as increase in intracellular CMF fluorescence at 10 uM by CMFDA assay. In short, it runs like this: as §1
Data set [9] addresses T1, Multidrug resistance-associated protein 1. As to the kind of experiment: Inhibition of human MRP1 expressed in MDCK2 cells assessed as increase in intracellular CMF fluorescence at 10 uM by CMFDA assay. In short, it runs like this:
as §1

T2 sequence (O15438 whole entry): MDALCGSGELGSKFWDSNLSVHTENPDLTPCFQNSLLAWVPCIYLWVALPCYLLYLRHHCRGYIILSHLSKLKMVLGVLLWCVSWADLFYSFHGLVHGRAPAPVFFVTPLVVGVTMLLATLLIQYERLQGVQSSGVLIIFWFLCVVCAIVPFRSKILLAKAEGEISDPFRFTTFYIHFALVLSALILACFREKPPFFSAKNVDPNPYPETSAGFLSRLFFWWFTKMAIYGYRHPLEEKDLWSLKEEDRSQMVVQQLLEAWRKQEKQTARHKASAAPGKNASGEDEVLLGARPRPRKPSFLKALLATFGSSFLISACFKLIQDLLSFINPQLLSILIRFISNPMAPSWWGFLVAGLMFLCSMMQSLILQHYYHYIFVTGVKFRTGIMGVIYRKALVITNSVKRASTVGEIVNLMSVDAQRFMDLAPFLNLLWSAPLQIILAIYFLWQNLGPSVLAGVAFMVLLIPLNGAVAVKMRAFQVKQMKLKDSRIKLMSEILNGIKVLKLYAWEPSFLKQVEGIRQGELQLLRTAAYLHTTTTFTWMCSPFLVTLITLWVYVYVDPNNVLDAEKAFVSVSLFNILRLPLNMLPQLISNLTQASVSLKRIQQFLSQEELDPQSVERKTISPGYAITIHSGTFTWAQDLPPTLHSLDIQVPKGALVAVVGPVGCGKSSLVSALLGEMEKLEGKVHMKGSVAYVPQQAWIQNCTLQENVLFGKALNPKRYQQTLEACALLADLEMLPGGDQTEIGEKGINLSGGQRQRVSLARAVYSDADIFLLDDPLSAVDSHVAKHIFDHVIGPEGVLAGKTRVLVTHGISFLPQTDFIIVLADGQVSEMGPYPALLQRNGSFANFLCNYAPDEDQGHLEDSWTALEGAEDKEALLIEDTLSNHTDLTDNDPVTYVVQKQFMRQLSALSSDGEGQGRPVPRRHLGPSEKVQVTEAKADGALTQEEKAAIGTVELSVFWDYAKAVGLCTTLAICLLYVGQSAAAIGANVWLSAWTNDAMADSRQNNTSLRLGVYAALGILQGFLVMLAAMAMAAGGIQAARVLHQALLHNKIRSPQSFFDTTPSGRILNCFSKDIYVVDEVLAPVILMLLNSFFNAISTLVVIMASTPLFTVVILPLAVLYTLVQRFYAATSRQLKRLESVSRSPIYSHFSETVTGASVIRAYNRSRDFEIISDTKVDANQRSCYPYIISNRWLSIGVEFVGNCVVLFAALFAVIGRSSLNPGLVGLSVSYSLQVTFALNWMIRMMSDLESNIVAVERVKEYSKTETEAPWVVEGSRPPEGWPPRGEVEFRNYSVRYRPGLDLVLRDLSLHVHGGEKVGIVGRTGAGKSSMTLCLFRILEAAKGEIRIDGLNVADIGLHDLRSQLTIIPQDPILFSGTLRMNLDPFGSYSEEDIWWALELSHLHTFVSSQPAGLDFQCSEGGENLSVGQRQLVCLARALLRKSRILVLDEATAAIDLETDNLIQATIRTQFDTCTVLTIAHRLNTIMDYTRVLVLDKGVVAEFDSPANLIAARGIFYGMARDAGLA
T1 sequence (P33527 whole entry): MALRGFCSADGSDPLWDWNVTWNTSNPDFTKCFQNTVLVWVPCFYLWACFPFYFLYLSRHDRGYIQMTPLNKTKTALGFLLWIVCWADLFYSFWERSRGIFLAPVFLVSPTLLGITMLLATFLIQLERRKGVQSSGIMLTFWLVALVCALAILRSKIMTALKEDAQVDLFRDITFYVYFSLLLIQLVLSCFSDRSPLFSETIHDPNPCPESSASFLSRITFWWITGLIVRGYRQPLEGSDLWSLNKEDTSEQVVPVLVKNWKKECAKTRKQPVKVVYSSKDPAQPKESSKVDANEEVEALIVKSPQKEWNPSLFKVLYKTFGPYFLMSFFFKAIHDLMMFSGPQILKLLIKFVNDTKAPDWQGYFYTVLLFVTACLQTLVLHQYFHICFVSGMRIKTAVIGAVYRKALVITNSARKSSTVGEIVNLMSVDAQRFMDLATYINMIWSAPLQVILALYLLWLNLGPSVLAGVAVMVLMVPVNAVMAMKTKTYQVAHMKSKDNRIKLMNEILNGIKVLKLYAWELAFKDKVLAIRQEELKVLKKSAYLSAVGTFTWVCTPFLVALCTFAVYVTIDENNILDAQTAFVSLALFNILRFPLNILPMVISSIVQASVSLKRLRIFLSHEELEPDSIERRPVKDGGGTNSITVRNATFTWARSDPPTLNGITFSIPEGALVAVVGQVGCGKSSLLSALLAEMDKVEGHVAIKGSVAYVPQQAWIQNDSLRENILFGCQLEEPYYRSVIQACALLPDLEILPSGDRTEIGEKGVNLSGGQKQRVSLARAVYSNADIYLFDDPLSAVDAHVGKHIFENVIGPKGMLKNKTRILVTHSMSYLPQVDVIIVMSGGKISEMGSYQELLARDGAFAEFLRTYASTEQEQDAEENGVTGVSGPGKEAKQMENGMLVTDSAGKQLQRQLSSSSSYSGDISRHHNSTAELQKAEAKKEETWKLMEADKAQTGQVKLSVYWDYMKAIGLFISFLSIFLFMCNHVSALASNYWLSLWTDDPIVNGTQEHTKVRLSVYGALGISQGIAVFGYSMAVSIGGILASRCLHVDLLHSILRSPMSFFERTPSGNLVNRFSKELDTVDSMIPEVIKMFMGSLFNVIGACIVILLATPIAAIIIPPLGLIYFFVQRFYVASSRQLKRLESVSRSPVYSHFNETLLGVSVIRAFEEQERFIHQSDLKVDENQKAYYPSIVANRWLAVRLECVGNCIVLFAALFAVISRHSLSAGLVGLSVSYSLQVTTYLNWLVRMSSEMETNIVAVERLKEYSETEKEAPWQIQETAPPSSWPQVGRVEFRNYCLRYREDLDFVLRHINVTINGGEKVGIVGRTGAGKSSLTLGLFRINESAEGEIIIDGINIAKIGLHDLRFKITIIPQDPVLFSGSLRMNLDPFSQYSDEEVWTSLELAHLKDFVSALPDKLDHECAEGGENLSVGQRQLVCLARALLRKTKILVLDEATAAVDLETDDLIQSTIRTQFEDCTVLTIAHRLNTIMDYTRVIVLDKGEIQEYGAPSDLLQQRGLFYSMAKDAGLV
T3 sequence (Q92887 whole entry): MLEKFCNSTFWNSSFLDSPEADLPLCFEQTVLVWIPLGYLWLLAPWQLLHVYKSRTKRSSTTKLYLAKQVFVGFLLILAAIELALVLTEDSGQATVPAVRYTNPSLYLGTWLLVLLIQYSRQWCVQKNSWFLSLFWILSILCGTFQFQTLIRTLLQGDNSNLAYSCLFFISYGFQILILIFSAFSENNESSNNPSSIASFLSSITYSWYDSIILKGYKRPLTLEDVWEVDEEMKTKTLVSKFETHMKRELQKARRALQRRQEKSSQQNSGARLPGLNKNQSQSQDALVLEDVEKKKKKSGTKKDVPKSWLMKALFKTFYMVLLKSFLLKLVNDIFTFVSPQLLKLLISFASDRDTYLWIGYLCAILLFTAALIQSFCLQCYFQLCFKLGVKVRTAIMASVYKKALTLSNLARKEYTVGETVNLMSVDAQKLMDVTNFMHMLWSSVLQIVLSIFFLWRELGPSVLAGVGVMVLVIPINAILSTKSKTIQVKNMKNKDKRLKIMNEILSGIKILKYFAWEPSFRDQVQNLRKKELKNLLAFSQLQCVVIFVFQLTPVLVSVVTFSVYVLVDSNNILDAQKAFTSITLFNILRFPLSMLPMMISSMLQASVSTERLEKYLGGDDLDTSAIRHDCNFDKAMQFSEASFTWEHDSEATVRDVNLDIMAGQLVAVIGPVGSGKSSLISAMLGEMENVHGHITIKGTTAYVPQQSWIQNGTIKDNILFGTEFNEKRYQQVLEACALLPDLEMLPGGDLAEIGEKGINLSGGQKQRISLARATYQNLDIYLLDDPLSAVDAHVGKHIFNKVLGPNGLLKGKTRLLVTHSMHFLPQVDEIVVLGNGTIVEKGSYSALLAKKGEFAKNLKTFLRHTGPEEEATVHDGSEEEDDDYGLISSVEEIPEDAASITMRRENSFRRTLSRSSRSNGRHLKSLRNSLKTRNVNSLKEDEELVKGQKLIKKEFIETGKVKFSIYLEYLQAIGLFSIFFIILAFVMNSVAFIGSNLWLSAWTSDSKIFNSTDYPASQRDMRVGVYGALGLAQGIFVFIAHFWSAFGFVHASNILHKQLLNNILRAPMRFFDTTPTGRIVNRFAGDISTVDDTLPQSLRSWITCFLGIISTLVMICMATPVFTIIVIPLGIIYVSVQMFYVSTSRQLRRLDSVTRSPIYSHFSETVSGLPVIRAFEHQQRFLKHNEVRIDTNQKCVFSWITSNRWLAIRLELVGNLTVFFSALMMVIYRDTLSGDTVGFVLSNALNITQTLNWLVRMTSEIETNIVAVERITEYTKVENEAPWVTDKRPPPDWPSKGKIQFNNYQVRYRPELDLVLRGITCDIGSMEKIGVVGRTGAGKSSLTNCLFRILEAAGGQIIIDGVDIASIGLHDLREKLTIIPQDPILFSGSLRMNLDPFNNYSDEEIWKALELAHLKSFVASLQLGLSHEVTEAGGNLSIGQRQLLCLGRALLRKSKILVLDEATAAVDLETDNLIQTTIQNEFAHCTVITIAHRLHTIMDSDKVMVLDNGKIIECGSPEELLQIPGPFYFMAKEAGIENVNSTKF

On to `CC(C)Nc1cccnc1N1CCN(C(=O)c2cc3cc(NS(C)(=O)=O)ccc3[nH]2)CC1` [DELAVIRDINE], for which the Activity entry in data set [1] was “Dose-dependent effect”; in [2], “Dose-dependent effect”; in [3], “Active”; in [4], “Dose-dependent effect”; in data set [5], “Active”; in data set [6], “Active”.

For `Nc1ccn([C@@H]2CS[C@H](CO)O2)c(=O)n1` [LAMIVUDINE], the Activity entry in [7] is “Active”; in [1] it was “Dose-dependent effect”; in data set [8], “Active”; in data set [2], “Dose-dependent effect”; in data set [4], “Dose-dependent effect”; in data set [9] it was “Active”.

Take `Nc1nc(NC2CC2)c2ncn([C@H]3C=C[C@@H](CO)C3)c2n1` [ABACAVIR]: the Activity result is listed as “Active” in [7]; “Dose-dependent effect” in data set [1]; “Active” in data set [8]; “Dose-dependent effect” in data set [4]; “Active” in data set [9].

For the compound `C[C@H](Cn1cnc2c(N)ncnc21)OCP(=O)(O)O` [TENOFOVIR ANHYDROUS], the Activity result is on record as “Active” in [7]; “Dose-dependent effect” in data set [1]; “Active” in data set [8]; “Dose-dependent effect” in [2]; “Dose-dependent effect” in [4]; “Active” in [9].

Take `Nc1nc(=O)n([C@@H]2CS[C@H](CO)O2)cc1F` [EMTRICITABINE]: the Activity entry in data set [7] is “Active”; in [1], “Dose-dependent effect”; in data set [8] it was “Active”; in data set [2], “Dose-dependent effect”; in data set [4], “Dose-dependent effect”; in [9], “Active”.

On to `O=C1Nc2ccc(Cl)cc2[C@@](C#CC2CC2)(C(F)(F)F)O1` [EFAVIRENZ], for which the Activity entry is reported as “Active” in data set [7]; “Dose-dependent effect” in [1]; “Active” in data set [8]; “Dose-dependent effect” in data set [2]; “Dose-dependent effect” in data set [4]; “Active” in [9].

Regarding `Cc1ccnc2c1NC(=O)c1cccnc1N2C1CC1` [NEVIRAPINE], the Activity entry is recorded as “Active” in [7]; “Dose-dependent effect” in data set [1]; “Active” in [8]; “Dose-dependent effect” in data set [2]; “Dose-dependent effect” in data set [4]; “Active” in [9].
